GSTO1 inh: blocks human GSTO1 in RBBP9 counter-screen; recombinant GSTO1, activity-based probe fluorescence polarization; inhibition, % at 5.96 µM; hit rate 1.1% among 300,000;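 active = inhibition above the campaign mean inhibition plus 3 SD, cut at about 35% in these data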;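 also: 0% = GSTO1-1 with DMSO and 100% = wells lacking GSTO1-1 enzyme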
Fam108B inh: counter-screen for RBBP9 inhibitors: inhibitors of mouse Fam108B; recombinant Fam108B, FP-Rh probe fluorescence polarization; inhibition, % at 9.51 µM; hit rate 0.33% among 300,000; AID 1947;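 active = inhibition above the screen mean inhibition plus 3 SD, computed separately per campaign, cut at about 18% in these data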;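 also: inhibitors lower polarization as less probe binds the enzyme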
PRMT1 inh: blocks human protein arginine methyltransferase 1; Q99873; recombinant PRMT1, activity-based probe fluorescence polarization; inhibition, % at 2.79 µM; hit rate 1.3% among 370,000;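 active = inhibition above about 21% made by adding two undisclosed values, limit read from the data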
PME-1 inh: PME-1 (human) inhibition; recombinant PME-1, FP-Rh probe fluorescence polarization; inhibition, % at 5.9 µM; Q9Y570; hit rate 0.53% among 320,000;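 active = inhibition above the campaign mean of all compounds plus 3 SD, cut at about 26% in these data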;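 also: competitive labeling of PME-1 active site by serine hydrolase directed probe; 0% = PME-1 with DMSO and 100% = wells lacking PME-1 enzyme; inhibitors block probe labeling so polarization falls and inhibition rises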
Target sequence (Q9Y570 whole entry, looked up): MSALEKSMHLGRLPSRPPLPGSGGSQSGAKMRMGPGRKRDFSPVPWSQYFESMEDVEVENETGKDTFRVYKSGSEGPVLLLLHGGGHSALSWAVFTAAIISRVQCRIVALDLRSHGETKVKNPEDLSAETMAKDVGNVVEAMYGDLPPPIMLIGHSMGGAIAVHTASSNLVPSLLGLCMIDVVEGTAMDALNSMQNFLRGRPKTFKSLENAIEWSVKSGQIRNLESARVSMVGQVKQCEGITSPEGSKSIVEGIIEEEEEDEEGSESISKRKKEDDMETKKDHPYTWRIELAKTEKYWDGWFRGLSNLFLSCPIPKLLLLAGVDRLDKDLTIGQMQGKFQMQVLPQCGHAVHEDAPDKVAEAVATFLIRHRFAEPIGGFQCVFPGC
PAD4 FP inh: blocks human protein arginine deiminase 4 | Q9UM07 | recombinant PAD4, RCA probe fluorescence polarization | inhibition, % at 6.36 µM | hit rate 0.41% among 330,000;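 active = percent inhibition above a cutoff equal to the mean of all tested compounds plus 3 SD, cut at about 15% in these data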;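 also: 0% = PAD4 with RCA probe and DMSO and 100% = probe without PAD4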
RBBP9 inhibitor: human RBBP9 hydrolase inhibition; O75884; recombinant RBBP9, FP-Rh probe fluorescence polarization; inhibition, % at 7.94 µM; hit rate 0.2% among 220,000; AID 1515;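 active = inhibition above the campaign mean of all tested compounds plus 3 SD, cut at about 14% in these data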;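 also: plate controls were DMSO wells with RBBP9 for no effect and wells lacking RBBP9 protein for full effect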
Target sequence (O75884 whole entry, looked up): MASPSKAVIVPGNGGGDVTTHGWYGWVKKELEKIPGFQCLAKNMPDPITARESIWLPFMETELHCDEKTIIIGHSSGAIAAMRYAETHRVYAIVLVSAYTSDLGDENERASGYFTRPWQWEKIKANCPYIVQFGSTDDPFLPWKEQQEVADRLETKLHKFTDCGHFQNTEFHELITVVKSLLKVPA
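Test system – recombinant human RBBP9 · Input – RBBP9 2.5 µM in dispensing solution, pre-mixing · Medium – Tris buffer pH 8.0, NaCl, Pluronic · Schedule – preincubation 30 min plus labeling 45 min at 25 °C · Measured by – fluorescence polarization · Measure – % inhibition · Controls – DMSO and no-protein wells · Replicates – one well per compound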
PAD4 FP conf: confirmation of human PAD4 inhibitors; recombinant PAD4, RCA probe fluorescence polarization; hit rate 28% among 1,200; AID 488796; inhibition, % at 6.36 µM; shares compounds with PAD4 FP inh;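 active = mean inhibition across replicates above the hit cutoff set by the earlier primary screen, cut at about 15% in these data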;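 also: inhibitors block active-site labeling by the probe so polarization falls; 0% = PAD4 with probe and DMSO and 100% = probe without PAD4 enzyme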
The depositor's hits bear a star; / = no result given. In the library only some 2.3% were active in any assay of this set; here they are far more common.

SMILES	GSTO1 inh	Fam108B inh	PRMT1 inh	PME-1 inh	PAD4 FP inh	RBBP9 inhibitor	PAD4 FP conf
O=C(N/N=C1\C/C(=N\NC(=O)c2ccncc2)c2ccccc21)c1ccncc1	56*	18	6	-2	44*	-1	-15
COCc1cc(C)nc(SCC(=O)Nc2ccc3c(c2)n(C)c(=O)n3C)c1C#N	0	1	2	-3	197*	/	2
COc1ccc(Br)cc1CNC(=O)CCC(=O)n1nc(C)c2ccccc21	5	3	10	2	-2	/	/
COc1ccc2c3c(cccc13)C(=O)N(O)C2=O	-4	1	1	-1	4	-8	/
CCOc1cc(N2CCOCC2)c(OCC)cc1NC(=O)CSc1ncccc1C(=O)O	/	/	1	/	39*	/	2
COc1ccc(N2C(=O)CC(N3CCN(c4ccccc4)CC3)C2=O)cc1 (stereo not drawn)	1	-5	7	2	0	/	/
O=C(Nc1ccccc1)C1=C(N2CCOCC2)/C(=C/c2cccnc2)CC1	0	2	4	-3	-2	0	/
Cc1ccc(S(=O)(=O)N2CCCCC2)cc1NC(=O)CN1C(=O)CN(C)C1=O	3	1	-4	-3	4	-3	/
C=CCn1c(SCCN2CCOCC2)nc2c1c(=O)[nH]c(=O)n2C	-2	0	2	4	1	2	/
CC(/C=N/n1c(-c2cc(C)[nH]n2)n[nH]c1=S)=C\c1ccco1	-7	3	4	-5	-7	3	/
S=C(NCc1ccco1)Nc1cccc(Cl)c1	4	-7	-2	-6	163*	-4	0
CCOC(=O)c1cc(C)sc1NC(=O)CSC1=NCCS1	1	-5	0	5	15*	/	19*
Nc1nonc1-n1nnc(C(=O)N/N=C/c2cccnc2)c1CSC1=NCCS1	-17	-8	47*	0	35*	-1	10
O=C(C[C@H]1CC[C@@H]2[C@H](COC[C@H](O)CN2Cc2nccs2)O1)NCc1ccccc1Cl	/	/	9	/	/	/	/
CC1CCCC(NC(=O)COC(=O)c2ccc([N+](=O)[O-])s2)C1C (stereo not drawn)	/	/	2	/	15*	/	7
CCOC(=O)C1=C(C)N=c2s/c(=C\c3ccc(C(=O)O)cc3)c(=O)n2C1c1ccc(F)cc1 (stereo not drawn)	/	/	13	/	/	/	/
Cc1ccc(S(=O)(=O)N2CCOCC2)cc1C(=O)OCC(=O)c1ccc(Br)cc1	/	/	-3	1	-2	/	/
COc1ccc([N+](=O)[O-])c(S(=O)(=O)c2ccc(Cl)cc2)n1	-2	-2	21	-1	1	-1	/
COC/C=C/C1=CC2=CC(=O)C(C)(OC(=O)c3cnc4ccccc4n3)C(=O)C2=CN1CC1CC1 (stereo not drawn)	22	0	/	-6	24*	/	3
O=C(c1ccccc1Cl)N1CCC(c2nc3c(nnn3Cc3ccco3)c(=O)[nH]2)CC1	3	0	-2	12	5	-12	/
CCc1nnc(N/N=C/c2c(F)cccc2Cl)n1N	23	3	0	-3	37*	/	2
CCCC(=O)NNc1c2ccccc2nc2ccccc12	4	0	0	-2	-3	3	/
COc1cccc(CN(C(=O)/C=C/c2ccco2)C2CCS(=O)(=O)C2)c1 (stereo not drawn)	0	0	19	5	-4	/	/
CCCCC1OC23CCCCC2C(C#N)(C#N)C1(C#N)C(=N)O3 (stereo not drawn)	7	4	10	10	25*	-5	17*
O=Cc1ccc(Sc2nnc(-c3ccccc3)o2)c([N+](=O)[O-])c1	23	6	/	-1	24*	-11	24*
SMILES	GSTO1 inh	Fam108B inh	PRMT1 inh	PME-1 inh	PAD4 FP inh	RBBP9 inhibitor	PAD4 FP conf
CCc1nnc(N/N=C/c2c(C)[nH]c3ccccc23)n1N	52*	-3	12	5	30*	0	7
O=c1cc(O)sc2ccccc12	-9	-4	2	-5	-1	6	/
COc1cccc(N2CCN(C(=O)c3cn(Cc4ccccc4)nc3-c3cccnc3)CC2)c1	/	/	2	11	21*	/	0
CCOC(=O)C(Nc1ccc2ccccc2c1)C(=O)OCC	8	5	7	16	21*	4	-1
CC(=O)Nc1ccc(S(=O)(=O)Nc2cccc(C(=O)Nc3ccccc3C(=O)O)c2)cc1	-34	-6	2	-5	18*	/	3
CCN(CC)c1ccc(N=Cc2ccc(N(CC)CC)cc2O)cc1	57*	4	24*	-4	17*	-2	-3
O=C(NCc1ccccn1)Nc1ccccc1F	3	3	1	-2	1	/	/
CCOC(=O)C(=CNc1ccc(Oc2cccnc2)nc1)C(=O)OCC	5	0	-3	2	-2	1	/
COC(=O)C(NC(=O)C(C)NC(=O)OCc1ccccc1)C(C)C (stereo not drawn)	3	1	-3	0	1	8	/
CCN1C(=O)[C@@H]2C(C(=O)c3cnccn3)=NN[C@@H]2C1=O	5	3	4	-3	20*	-3	-7
CCOc1cc(C2C3=C(CCCC3=O)Nc3ccc4ncccc4c32)ccc1O (stereo not drawn)	0	-4	-3	0	-3	2	/
CCOc1cc(/C=C2\C(=O)N(CCC#N)N=C2C)ccc1OCC(N)=O	54*	-1	0	-2	57*	-11	-6
COC(=O)c1c(NC(=O)c2ccccc2[N+](=O)[O-])sc2c1CC(C)(C)NC2(C)C	-2	4	-2	4	-2	-7	/
COc1cccc(N2CCN(C(c3ccccn3)c3nnnn3C(C)(C)C)CC2)c1 (stereo not drawn)	1	5	1	-1	-1	4	/
O=C1C=C(NCc2ccncc2)CC(c2ccccc2)C1 (stereo not drawn)	3	7	1	-5	-1	-6	/
CC(=O)OCCN(C)c1cc(SC(C)C)c2nonc2c1[N+](=O)[O-]	1	2	6	5	-10	-2	/
Cn1ncc2nc[nH]c(=O)c21	4	5	-2	-2	19*	1	6
O=C(CNC(=O)c1cccs1)c1ccc([N+](=O)[O-])cc1	6	2	5	-10	1	-5	/
CCOC(=O)c1c(NC(C)=O)sc2c1CCN(Cc1ccccc1)C2	-1	6	1	2	-3	/	/
CC(=O)c1cccc(OCc2cc(C(=O)N3CCSCC3)no2)c1	-1	-1	-3	2	35*	/	6
COCCn1c(COC)nc2ccccc21	2	7	2	3	2	-2	/
CC(=O)Nc1ccc(S(=O)(=O)N2CCN(Cc3nc4sc(C)c(C)c4c(=O)[nH]3)CC2)cc1	-8	-5	-2	-3	2	-4	/
C(=Nc1ccc(N2CCOCC2)cc1)c1c[nH]c2ccccc12	16	3	-1	4	17*	-12	-4
CCOC(=O)c1ccc(NC(=O)CSC2=NC(=O)C(CC)C(=O)N2)cc1 (stereo not drawn)	0	3	15	4	21*	-3	20*
CCOC(=O)C1(C)C=C(Nc2ccc(O)cc2)C(=O)N1c1ccc(O)cc1 (stereo not drawn)	89*	2	33*	13	85*	5	6
CC1(C)CC(=O)C2=C(C1)N=C1c3ccccc3C(=O)C1C2c1ccc(Cl)cc1 (stereo not drawn)	-2	8	5	14	2	-3	/

Screening results from PubChem.
